Experimental data as given in PubChem BioAssay AID602134 (Broad Institute, 2011).

assay: transferrin receptor uptake blockade – imaging, Alexa594-transferrin, dry powder, selectivity assay for SR-BI HDL uptake inhibitor project, dose response (AID 602134); conditions: mSR-BI cells; series mostly up to 35 µM; transferrin uptake change vs neutral control, negative = inhibition: at the top concentration;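 active = falling transferrin uptake with a fitted half-maximal potency at or below twice the top valid tested dose; inconclusive = flat fit with a 30 to 70% drop, or poor fit; inactive = the rest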
Outline: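 Reagent: Alexa-594-labelled transferrin at 30 µg/mL final. Test system: mSR-BI cells. Times: transferrin uptake 30 min at 37 °C, stopped on ice. Read-out basis: normalized percent of cells with above-threshold perinuclear transferrin. Buffer or medium: serum-free DMEM with 1% BSA after serum wash. Measured by: high-content fluorescence imaging of Alexa-594 transferrin, DAPI nuclear stain.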

Transferrin uptake change vs neutral control, negative = inhibition, inactive:
CCC(=O)N1CCc2cc(-c3csc(NC(=O)c4ccc(F)c(OC)c4)n3)ccc21 44.9%
CCC(=O)N1CCc2cc(-c3csc(NC(=O)c4cccc(OC)c4)n3)ccc21 28.3%
CCC(=O)N1CC(C)(C)c2cc(-c3csc(NC(=O)c4cc(OC)cc(OC)c4)n3)ccc21 3.48%
CCCCCCC1CCC/C1=N\NC(N)=S (configuration not stated) -4.54%
COc1ccc(-c2cc(CC(=O)N(C3CCCCC3)C(C)C(=O)NC3CCCC3)no2)cc1OC (configuration not stated) 31.6%
COc1cc(OC)cc(C(=O)Nc2nc(-c3ccc4c(c3)CCN4C(=O)CN(C)C)cs2)c1 -33.9%
COCC(=O)N1CCc2cc(-c3csc(NC(=O)c4cc(OC)cc(OC)c4)n3)ccc21 16.9%
CCNC(=O)N1CCc2cc(-c3csc(NC(=O)c4cc(OC)cc(OC)c4)n3)ccc21 -0.582%
C[C@H](C(=O)NC1CCCC1)N(C(=O)Cn1nnc(-c2ccc3c(c2)OCO3)n1)C1CCCCC1 27.8%
C[C@@H]1CN([C@H](C)CO)C(=O)c2cc(NC(=O)Cc3cn(C)c4ccccc34)ccc2O[C@H]1CN(C)S(=O)(=O)c1ccc(Cl)cc1 25.5%
CC(=O)N1CCc2cc(-c3nc(NC(=O)c4cccc(OC(F)(F)F)c4)sc3C)ccc21 16.8%
COc1c(NC(=O)C(=O)c2ccc(OCCN3CCOCC3)c3ccccc23)cc(C(C)(C)C)cc1NS(C)(=O)=O 9.84%
